Sampled rows, rich in hits. Any-hit rate of the full collection: about 3.5%.
MEKK2wt PB1 HTS – raises or lowers MEK5 binding to wildtype human MEKK2 PB1 domain. Q9Y2U5. bead flow cytometry, Alexa488-MEK5 binding to MEKK2 WT; actives lie on both sides. binding response (% of control), % at 10 µM. actives 1.1% (n = 290,000). AID 1531; in the data active = binding response below about 67% or above about 130%
WT yeast gro inh – growth inhibition of WT yeast, mitochondrial fusion screen; mitochondrial fusion phenotypic screen, WT strain; inhibition, % at 10 µM; actives 2.1% (n = 190,000); AID 1362; in the data active = inhibition above about 58%; tested in S. cerevisiae
MEKK3 PB1 HTS – raises or lowers MEK5 binding to the human MEKK3 PB1 domain. Q99759. bead-based flow cytometry, Alexa488-MEK5 binding to MEKK3; actives lie on both sides; 0 = blocked by unlabeled MEK5, 100 = vehicle. binding response (% of control), % at 10 µM. actives 1.4% (n = 290,000);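 active = binding response more than 3 SD above or below the average of its plate-row segment, actives on both sides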;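 also: Alexa488 bead fluorescence after subtracting the streptavidin-only scavenger bead signal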
ABCB1 inh – inhibitors of human ABCB1 transporter, ABCG2 counter-screen. AID 1326. P08183. actives 0.067% (n = 190,000). CCRF-Adr cells, JC-1 efflux, flow cytometry. inhibition, % at 6.6 µM; in the data active = inhibition above about 40%;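 also: 0% = vehicle and 100% = reference inhibitor; higher value means more JC-1 retained so stronger ABCB1 efflux block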
MEKK2 mut-MEK5 – signal of MEK5 binding to mutant human MEKK2 PB1 domain; percent response, % at 10 µM; actives 0.35% (n = 290,000); bead flow cytometry, Alexa488-MEK5 binding to MEKK2 mutant; in the data active = percent response above about 24%, passing the limit was not always enough
ABCG2 inh – inhibitors of human ABCG2 transporter, ABCB1 counter-screen; actives 0.1% (n = 190,000); IgMXP3 cells, JC-1 efflux, flow cytometry; Q9UNQ0; inhibition, % at 6.6 µM; AID 1325;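 active = inhibition above 80%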;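 also: 0% = DMSO and 100% = nicardipine control wells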
Target sequence (Q9UNQ0 whole entry, looked up): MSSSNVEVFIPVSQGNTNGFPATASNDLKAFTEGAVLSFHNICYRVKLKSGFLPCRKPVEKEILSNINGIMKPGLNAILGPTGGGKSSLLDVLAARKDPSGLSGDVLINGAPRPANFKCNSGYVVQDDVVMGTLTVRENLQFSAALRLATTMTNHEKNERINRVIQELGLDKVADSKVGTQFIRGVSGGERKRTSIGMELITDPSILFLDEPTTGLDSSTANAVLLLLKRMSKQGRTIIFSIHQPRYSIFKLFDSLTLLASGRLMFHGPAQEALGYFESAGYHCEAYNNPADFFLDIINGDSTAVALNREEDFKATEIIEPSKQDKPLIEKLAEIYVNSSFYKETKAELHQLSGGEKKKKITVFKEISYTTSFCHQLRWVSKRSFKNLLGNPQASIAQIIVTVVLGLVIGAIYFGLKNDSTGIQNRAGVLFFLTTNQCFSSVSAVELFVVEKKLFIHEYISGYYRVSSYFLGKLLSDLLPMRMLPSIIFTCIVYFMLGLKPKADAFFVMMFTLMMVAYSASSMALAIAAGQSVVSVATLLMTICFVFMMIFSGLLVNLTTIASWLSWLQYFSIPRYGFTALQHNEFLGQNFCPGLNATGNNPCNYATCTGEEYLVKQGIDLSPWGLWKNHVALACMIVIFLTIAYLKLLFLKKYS
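Test system: ABCG2 IgMXP3 and barcoded ABCB1 CCRF-Adr cell mix; Schedule: cells with compound and JC-1, 10 min at 25 °C, rotating, no wash; Technique: flow cytometry of retained JC-1 fluorescence; Measure: % inhibition of efflux relative to nicardipine and DMSO; Controls: nicardipine high and DMSO low controls.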
* marks the source's active call; other numbers are inactive results; [ ] = another dose, or the depositor's remark.

Screening Cc1[nH]c2ccccc2c1/C=N/Nc1ccc(F)cc1F returned MEKK2wt PB1 HTS 0.0*, WT yeast gro inh 23.8, MEKK3 PB1 HTS 131.0, ABCB1 inh -0.9, MEKK2 mut-MEK5 6.0 and ABCG2 inh -6.9.
CCOC(=O)c1c(NC(=S)Nc2ccc(Cl)cc2)sc2c1CCN(C)C2 was read as MEKK2wt PB1 HTS 81.0, WT yeast gro inh 18.0, MEKK3 PB1 HTS 118.0, ABCB1 inh -1.5, MEKK2 mut-MEK5 -1.0 and ABCG2 inh -6.4.
`COc1ccc(-c2csc(Nc3ccc(C)cn3)n2)cc1` gave MEKK2wt PB1 HTS 99.0, WT yeast gro inh 58.1*, MEKK3 PB1 HTS 100.0, ABCB1 inh -1.0, MEKK2 mut-MEK5 -2.0 and ABCG2 inh 1.3.
For Cc1[nH]c2ccccc2c1/C=N/NC(=O)c1cccc(F)c1 the results were MEKK2wt PB1 HTS 94.0, WT yeast gro inh -14.2, MEKK3 PB1 HTS 99.0, ABCB1 inh 0.0, MEKK2 mut-MEK5 -7.0 and ABCG2 inh 0.6.
For O=[N+]([O-])c1cccc(N/N=C/c2cccc(O)c2O)c1 the results were MEKK2wt PB1 HTS 94.0, WT yeast gro inh 62.1*, MEKK3 PB1 HTS 102.0, ABCB1 inh -0.6, MEKK2 mut-MEK5 -6.0 and ABCG2 inh 1.4.
`Cc1ccc(NC(=S)N2CCC(c3ccc(C)cc3)C2)cc1` (configuration not stated) gave MEKK2wt PB1 HTS 102.0, WT yeast gro inh 75.0*, MEKK3 PB1 HTS 104.0, ABCB1 inh -0.8, MEKK2 mut-MEK5 0.0 and ABCG2 inh 8.2.
`Cc1ccc(CN2CCN(/N=C/c3ccc(Cl)c([N+](=O)[O-])c3)CC2)cc1` gave MEKK2wt PB1 HTS 111.0, WT yeast gro inh 63.8*, MEKK3 PB1 HTS 101.0, ABCB1 inh 0.2, MEKK2 mut-MEK5 6.0 and ABCG2 inh 4.3.
For Cc1ccc(S(=O)(=O)n2c3ccc(F)cc3c3nc(C)sc32)cc1 the results were MEKK2wt PB1 HTS 102.0, WT yeast gro inh 78.2*, MEKK3 PB1 HTS 101.0, ABCB1 inh 2.0, MEKK2 mut-MEK5 1.0 and ABCG2 inh 1.5.
`O=C(NCc1nnc(SCc2ccc(C(F)(F)F)cc2)n1-c1ccccc1)C12CC3CC(CC(C3)C1)C2` gave MEKK2wt PB1 HTS 107.0, WT yeast gro inh 71.8*, MEKK3 PB1 HTS 106.0, ABCB1 inh 4.8, MEKK2 mut-MEK5 3.0 and ABCG2 inh 17.6.
For O=C1C2CCCCN2C(=O)N1CCCCN1CCN(c2ccccc2Oc2ccccc2)CC1 (configuration not stated) the results were MEKK2wt PB1 HTS 110.0, MEKK3 PB1 HTS 110.0 and MEKK2 mut-MEK5 13.0.
Screening Cc1ccc(NC(=S)NCc2ccc3c(c2)OCO3)cc1C returned MEKK2wt PB1 HTS 98.0, WT yeast gro inh 60.9*, MEKK3 PB1 HTS 99.0, ABCB1 inh 0.3, MEKK2 mut-MEK5 0.0 and ABCG2 inh 3.5.
`CCOC(=O)c1ccc(-c2c(C(=O)OCC)oc3cc(O)c(CC)cc3c2=O)o1` gave MEKK2wt PB1 HTS 101.0, WT yeast gro inh 18.3, MEKK3 PB1 HTS 105.0, ABCB1 inh 0.3, MEKK2 mut-MEK5 -2.0 and ABCG2 inh 0.8.
O=C(Nc1ccccc1)OC1CCC2CC1CCC2OC(=O)Nc1ccccc1 (configuration not stated) was read as MEKK2wt PB1 HTS 102.0, WT yeast gro inh 67.2*, MEKK3 PB1 HTS 100.0, ABCB1 inh 0.7, MEKK2 mut-MEK5 -2.0 and ABCG2 inh 6.9.
CCC(C(=O)OCC(=O)Nc1ccc(C(N)=O)cc1)c1ccccc1 (configuration not stated) was read as MEKK2wt PB1 HTS 98.0, WT yeast gro inh -20.4, MEKK3 PB1 HTS 100.0, ABCB1 inh 0.5, MEKK2 mut-MEK5 -2.0 and ABCG2 inh 2.6.
Cc1ccc(S(=O)(=O)c2nc(Nc3nccs3)sc2Cl)cc1 was read as MEKK2wt PB1 HTS 101.0, WT yeast gro inh 62.0*, MEKK3 PB1 HTS 99.0, ABCB1 inh -1.6, MEKK2 mut-MEK5 3.0 and ABCG2 inh -24.4.
Screening Cc1ccc(-n2cc(-c3ccccc3)c3c(N4CCN(C)CC4)ncnc32)cc1 returned MEKK2wt PB1 HTS 125.0, WT yeast gro inh 62.0*, MEKK3 PB1 HTS 110.0, ABCB1 inh 8.9, MEKK2 mut-MEK5 12.0 and ABCG2 inh 4.7.
`Cc1nn(-c2cc(C)c3ccccc3n2)c2c1C1C(C2)C1(C)C` (configuration not stated) gave MEKK2wt PB1 HTS 100.0, WT yeast gro inh 63.5*, MEKK3 PB1 HTS 107.0, ABCB1 inh 0.2, MEKK2 mut-MEK5 2.0 and ABCG2 inh 4.4.
Cc1cc(Cl)ccc1OCC(=O)N1CC(C)CC(C)C1 (configuration not stated) was read as MEKK2wt PB1 HTS 99.0, WT yeast gro inh -5.4, MEKK3 PB1 HTS 104.0, ABCB1 inh 0.4, MEKK2 mut-MEK5 2.0 and ABCG2 inh 11.1.
Cc1cc(NC(=O)NC(=O)c2ccccc2F)no1 was read as MEKK2wt PB1 HTS 102.0, MEKK3 PB1 HTS 100.0 and MEKK2 mut-MEK5 0.0.
`COc1ccc(NC(=S)N(Cc2ccccn2)Cc2ccccc2Cl)cc1` gave MEKK2wt PB1 HTS 97.0, WT yeast gro inh 74.8*, MEKK3 PB1 HTS 106.0, ABCB1 inh 0.5, MEKK2 mut-MEK5 -1.0 and ABCG2 inh 20.1.
For CCN(CC)CCC(c1ccc(N(C)C)cc1)c1c(OC)cc(OC)c2ccc(=O)oc12 (configuration not stated) the results were MEKK2wt PB1 HTS 117.0, MEKK3 PB1 HTS 87.0 and MEKK2 mut-MEK5 7.0.
Screening CCn1ccnc1CN(C)C(=O)C1CCC(=O)N(Cc2cccc(C(F)(F)F)c2)C1 (configuration not stated) returned MEKK2wt PB1 HTS 100.0, MEKK3 PB1 HTS 93.0 and MEKK2 mut-MEK5 1.0.
`O=C(O)c1cn(Cc2ccccc2Cl)c2ccc(S(=O)(=O)N3CCOCC3)cc2c1=O` gave MEKK2wt PB1 HTS 102.0, WT yeast gro inh -46.9, MEKK3 PB1 HTS 95.0, ABCB1 inh 0.3, MEKK2 mut-MEK5 0.0 and ABCG2 inh 2.5.
`CCC(NC(=O)c1ccccc1NC(=O)c1ccc(OC)cc1)C(=O)N1CCCC1` (configuration not stated) gave MEKK2wt PB1 HTS 85.0, WT yeast gro inh -7.6, MEKK3 PB1 HTS 84.0, ABCB1 inh -0.9, MEKK2 mut-MEK5 -4.0 and ABCG2 inh 4.9.
For Cc1onc(C(=O)NC2CCCCC2)c1[N+](=O)[O-] the results were MEKK2wt PB1 HTS 100.0, MEKK3 PB1 HTS 101.0 and MEKK2 mut-MEK5 2.0.
O=C(CNC(=O)c1ccc(F)cc1)Nc1ccccc1C(F)(F)F was read as MEKK2wt PB1 HTS 77.0, MEKK3 PB1 HTS 88.0 and MEKK2 mut-MEK5 -30.0.
For Cc1ccc(-n2nnnc2SCC(=O)NC2CCCc3ccccc32)c(C)c1 (configuration not stated) the results were MEKK2wt PB1 HTS 97.0, WT yeast gro inh 17.5, MEKK3 PB1 HTS 100.0, ABCB1 inh 2.4, MEKK2 mut-MEK5 0.0 and ABCG2 inh 3.4.
Screening Cc1ccc(S(=O)(=O)NCc2ccco2)c(C)c1C returned MEKK2wt PB1 HTS 107.0, WT yeast gro inh 73.9*, MEKK3 PB1 HTS 103.0, ABCB1 inh 0.1, MEKK2 mut-MEK5 1.0 and ABCG2 inh 0.1.
Oc1ccc(/C=N/Nc2nc(N3CCCCCC3)nc(N3CCCCCC3)n2)c(O)c1 was read as MEKK2wt PB1 HTS 97.0, WT yeast gro inh 74.2*, MEKK3 PB1 HTS 109.0, ABCB1 inh -0.7, MEKK2 mut-MEK5 -2.0 and ABCG2 inh -1.2.

Source: PubChem BioAssay
